Published values of several laboratories.
Protocols differ between the studies behind these lines.
Observed: cell growth or viability

`O=[N+]([O-])c1cc(I)c(O)c(C=NNc2ccc(Br)cc2)c1` has an IC50 of 11.4 µM (HEK-293T; MTT; 24 h).
With `COc1ccc(NC(=O)Nc2ccc(-c3cn(Cc4ccc(C)cc4)nn3)cc2)cc1` the viability was 77.3% (Huh-7; CCK-8; 50 µM, 48 h).
For `O=C(Nc1ccc(-c2ccccc2)cc1)c1cnn(-c2ccc([N+](=O)[O-])cc2)c1C(F)(F)F`, the inhibition was 12.4% (LX-2; MTS; 50 µM, 72 h).
`Cc1nc(Nc2ncc(C(=O)Nc3c(C)cccc3Cl)s2)cc(N2CC[C@H](O)C2)n1` gave an inhibition of 15% (Ramos; ATP luminescence; 10 µM, 72 h).
With `COc1ccc(NC(=O)Nc2cccc(-c3cn(Cc4ccc(Br)cc4)nn3)c2)cc1` the viability was 10.7% (Huh-7; CCK-8; 50 µM, 72 h).
`O=C(Nc1ccc(Cl)cc1)Nc1ccc(-c2cn(Cc3cccc(Cl)c3)nn2)cc1` gave a viability of 86.7% (Huh-7; CCK-8; 50 µM, 48 h).
For `CC(C)C[C@H](NC(=O)[C@H](Cc1ccccc1)NC(=O)c1cnccn1)B(O)O`, the EC50 was 7 pM (HepG2; ATP luminescence; 48 h).
With `O=C(Nc1cccc(-c2cn(Cc3ccc(Br)cc3)nn2)c1)Nc1ccccc1Br` the viability was 61.2% (Huh-7; CCK-8; 50 µM, 48 h).
For `COc1ccc(NC(=O)Nc2cccc(-c3cn(Cc4ccccc4C)nn3)c2)cc1`, the viability was 10.5% (Huh-7; CCK-8; 50 µM, 72 h).
`COc1cc(NC(=O)c2cnn(-c3ccc([N+](=O)[O-])cc3)c2C(F)(F)F)cc(OC)c1` gave an inhibition of 14.1% (LX-2; MTS; 50 µM, 72 h).
`COc1ccc(NC(=O)NCc2cn(Cc3ccccc3C)nn2)cc1` has a viability of 84.2% (Huh-7; CCK-8; 50 µM, 48 h).
With `O=C(NCc1cn(Cc2cccc(Cl)c2)nn1)Nc1ccc(Cl)cc1` the viability was 86.1% (Huh-7; CCK-8; 50 µM, 48 h).
